# In PMC10998571 (Proceedings of the National Academy of Sciences of the …, 2024):
# No end group written: not given here.
# Columns and labels:
# TNFR1 PLAD = test: PLAD FRET biosensor; format: cell-based; conditions: HEK293 cells, 24 h; FKC 50 µM, ZAF 100 µM or co-treatment; N = 4
# Method in brief: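 PLAD FRET biosensor made by transient Lipofectamine 3000 transfection of HEK293 cells with donor-only or donor/acceptor FRET pair DNAs. Cells moved to 96-well plates at 15,000 cells/well and treated with PBS (negative control), test compound and/or zafirlukast for 24 h before fluorescence intensity readout.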
# TNFR1 [1] = target: T1, TNFR1 (Homo sapiens, UniProt P19438); conditions: 37 (ZAF); ref 55 (Pep4-19); cited from earlier work
# T1 sequence (P19438 30-242) 1: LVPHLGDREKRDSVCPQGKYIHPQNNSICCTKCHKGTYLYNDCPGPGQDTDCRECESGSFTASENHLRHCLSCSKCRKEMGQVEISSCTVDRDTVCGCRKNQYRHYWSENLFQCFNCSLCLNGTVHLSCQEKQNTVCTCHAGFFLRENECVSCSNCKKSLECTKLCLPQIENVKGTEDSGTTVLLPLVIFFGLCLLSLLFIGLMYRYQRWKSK
# T1 sequence (P19438 30-242) 2: T1 sequence (P19438 30-242) 1
# TNFR1 [2] = target: T1, TNFR1; test: TNFR1 FRET biosensor; format: cell-based
# Method in brief: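 HEK293 cells transiently transfected (Lipofectamine 3000) with TNFR1ΔCD–GFP donor alone or with TNFR1ΔCD–RFP acceptor; donor-only served as the no-FRET control. Cells plated at 15,000 cells/well in 96-well plates and treated with PBS or test compound (5 to 50 µM) for 24 h. FRET read from fluorescence intensity; EC50 derived from the dose–response of FRET change.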
# HEK293 cells = test: MTT assay; format: cell-based, human; conditions: FKC 5-50 µM, 24 h, absorbance at 560 nm, N = 4
# [3] = system: IL-1β induced NF-κB activation in HEK293 cells; test: IL-1β induced NF-κB activation; format: cell-based, human; conditions: IL-1β 50 ng/mL, 18 h, N = 4
# Method in brief: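 HEK293 cells co-transfected with an NF-κB-response-element Firefly luciferase reporter (1 μg) and a Renilla reporter (0.1 μg) using Lipofectamine 3000. After 24 h, 15,000 cells/well were incubated with PBS or test compound (5 to 50 µM), with or without IL-1β, for 18 h at 37 °C. Dual-Glo Firefly, then Stop & Glo Renilla, 15 min RT each. Firefly normalised to Renilla and to ligand-treated cells.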
# [4] = i.p. injection, mice; rhodamine fluorescence of tissue sections
# IL-23 receptor = conditions: without affecting ligand binding; cited from earlier work
# NF-κB activation = conditions: cited from earlier work
# TNFR1/TNF = test: Co-IP of TNFR1 and TNF; format: binding; conditions: co-IP with His-tagged TNF beads, overnight 4 °C; FKC 50 µM or etanercept
# Method in brief: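 Ni-NTA agarose beads loaded with His-tagged human TNF for 4 h at 4 °C and washed with PBS. […] Samples were analysed by Western blotting, with equal bead-bound TNF and input TNFR1 as pull-down controls.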
compound,measurement,setting,value
"COc1cc(C(=O)NS(=O)(=O)c2ccccc2C)ccc1Cc1cn(C)c2ccc(NC(=O)OC3CCCC3)cc12 [ZAF, zafirlukast]",FRET change of the PLAD biosensor,TNFR1 PLAD,reduced FRET in the PLAD biosensor
same,extent of inhibition of TNFR1 signaling,TNFR1 [1],only exhibited partial inhibition
FKCRRWQWRMKK-NH2 [FKC],EC50,TNFR1 [2],25 µM
same,toxicity in HEK293 cells,HEK293 cells,does not have any toxic effect in HEK293 cells
"IL-1β: cytokine that binds IL-1 receptor to stimulate NF-κB activation (MedChemExpress, Cat# HY-P7028)",NF-κB activation relative to basal level (IL-1β),[3],10 fold
Rho-FKCRRWQWRMKK-NH2 [rhodamine-conjugated FKC],"localization in liver, kidney, and lung",[4],localization of FKC in all tissues
TEEEQQLY [compound 2305],inhibition of IL-23 signaling,IL-23 receptor,noncompetitively inhibit IL-23 signaling
VQRWLIVWRIRK-NH2 [IDR],inhibition of NF-κB activation (earlier reports),NF-κB activation,inhibit NF-κB activation
etanercept,effect on receptor–ligand interaction,TNFR1/TNF,disrupting receptor–ligand interaction
